{"data": "Assay results of several laboratories", "PASK": "PAS domain-containing serine/threonine-protein kinase (PASK, Homo sapiens, UniProt Q96RG2)", "PRPF4B": "Serine/threonine-protein kinase PRP4 homolog (PRPF4B, Homo sapiens, UniProt Q13523)", "note": "Protocols differ between the studies behind these lines."}
{"SMILES": "Cn1cc(-c2cccc(N3CCc4c(sc5c4CC(C)(C)C5)C3=O)c2CO)cc(Nc2ccncn2)c1=O", "target": "PASK", "assay": "enzyme activity, inhibitor", "conditions": "1 µM", "measurement": "inhibition", "result": "21%"}
{"SMILES": "O=C(Nc1cccnn1)N1CCN([C@@H]2CCOc3cc(C(F)(F)F)ccc32)CC1", "target": "Melanocortin receptor 3 (MC3R, Homo sapiens, UniProt P41968)", "assay": "cell-free assay", "conditions": "20 µM", "measurement": "inhibition", "result": "13%"}
{"SMILES": "Brc1cc2c(N3CCNCC3)nccn2c1", "target": "Beta-secretase 1 (BACE1, Homo sapiens, UniProt P56817)", "assay": "thermal stability, DSF", "conditions": "2.1 mM, pH 5.4", "measurement": "ΔTm", "result": "-0.27 °C"}
{"SMILES": "COc1cc(Cl)c(C(=O)N[C@@H](CN[C@H]2CC[C@@H](N)CC2)Cc2ccc(C#N)cc2)cc1-c1ccc(CN[C@H](C)c2ccc(C)cc2)o1", "target": "PRPF4B", "assay": "enzyme activity, inhibitor", "conditions": "1 µM", "measurement": "remaining activity", "result": "90%"}
{"SMILES": "Nc1ccc(-c2nsc(=O)o2)cc1", "target": "Proteasome Macropain subunit MB1 (PSMB5, Homo sapiens, UniProt P28074)", "assay": "enzyme activity, inhibitor", "measurement": "kinact/KI", "result": "8.6 M⁻¹ s⁻¹"}
{"SMILES": "Nc1ncc(-c2nc(N3CCOCC3)nc(N3CCOCC3)n2)c(C(F)F)n1", "target": "Microtubule-associated serine/threonine-protein kinase 1 (MAST1, Homo sapiens, UniProt Q9Y2H9)", "assay": "binding, competition with immobilised ligand", "conditions": "10 µM", "measurement": "remaining binding", "result": "90%"}
{"SMILES": "Cc1nn(C)cc1-c1nc2c(N3CCN(Cc4ccc(Cl)cc4)CC3)c(Cl)cnc2[nH]1", "target": "Ribosomal protein S6 kinase alpha-2, C-terminal kinase domain (RPS6KA2, Homo sapiens, UniProt Q15349)", "assay": "binding, competition with immobilised ligand", "conditions": "1 µM", "measurement": "remaining binding", "result": "100%"}
{"SMILES": "CCN(CC)CCCC[C@H](NC(=O)[C@H](CC(C)C)NC(=O)[C@H](C)NC(=O)[C@H](Cc1ccccc1)NC(=O)c1ccc(C(C)(C)C)cc1)C(=O)N[C@@H](CO)C(=O)OC", "target": "Nucleosome-remodeling factor subunit BPTF (BPTF, Homo sapiens, UniProt Q12830)", "assay": "thermal stability, DSF", "conditions": "25 µM", "measurement": "ΔTm", "result": "0 °C"}
{"SMILES": "COc1ncccc1-c1cnn2ccc(N3CCN(C(=O)OC(C)C)CC3)nc12", "target": "PRPF4B", "assay": "binding, competition with immobilised ligand", "conditions": "1 µM", "measurement": "remaining binding", "result": "28%"}
{"SMILES": "C#Cc1n[nH]c2c(-c3cn(C(C)c4ccccn4)c(=O)[nH]c3=O)cc(F)cc12 (centres unmarked)", "target": "Epidermal growth factor receptor (EGFR, Homo sapiens, UniProt P00533, L858R/T790M)", "assay": "enzyme activity, inhibitor", "conditions": "1 µM", "measurement": "inhibition", "result": "-1.7%"}
{"SMILES": "Cn1cc(-c2cc(F)cc(N3CCn4c(cc5c4CCCC5)C3=O)c2CO)cc(Nc2ccc(N3CCN(C4COC4)CC3)cn2)c1=O", "target": "PASK", "assay": "enzyme activity, inhibitor", "conditions": "0.1 µM", "measurement": "inhibition", "result": "-1%"}
